According to ChEMBL document CHEMBL3608232, “Exploring the Existing Drug Space for Novel pTyr Mimetic and SHP2 Inhibitors” (ACS Med Chem Lett, 2015):
Blank lines part the entries; values can stand above or below the compound they belong to. Activity calls are given as the source filed them. No cut-off for these calls is given here.

Key:
NCI-H1975 [1] = experiment: Cytotoxicity against human NCI-H1975 cells at 20 to 40 uM by MTT assay; type: functional, cell-based
MDA-MB-231 [2] = experiment: Cytotoxicity against human MDA-MB-231 cells at 20 to 40 uM by MTT assay; type: functional, cell-based
[3] = molecular target: T1, Tyrosine-protein phosphatase non-receptor type 11 (Homo sapiens) (UniProt Q06124); experiment: Inhibition of SHP2 in human NCI-H1975 cells assessed as reduction of EGF-induced ERK1/2 activation at 40 uM after 60 mins relative to control; type: cell-based
T1 sequence (whole entry): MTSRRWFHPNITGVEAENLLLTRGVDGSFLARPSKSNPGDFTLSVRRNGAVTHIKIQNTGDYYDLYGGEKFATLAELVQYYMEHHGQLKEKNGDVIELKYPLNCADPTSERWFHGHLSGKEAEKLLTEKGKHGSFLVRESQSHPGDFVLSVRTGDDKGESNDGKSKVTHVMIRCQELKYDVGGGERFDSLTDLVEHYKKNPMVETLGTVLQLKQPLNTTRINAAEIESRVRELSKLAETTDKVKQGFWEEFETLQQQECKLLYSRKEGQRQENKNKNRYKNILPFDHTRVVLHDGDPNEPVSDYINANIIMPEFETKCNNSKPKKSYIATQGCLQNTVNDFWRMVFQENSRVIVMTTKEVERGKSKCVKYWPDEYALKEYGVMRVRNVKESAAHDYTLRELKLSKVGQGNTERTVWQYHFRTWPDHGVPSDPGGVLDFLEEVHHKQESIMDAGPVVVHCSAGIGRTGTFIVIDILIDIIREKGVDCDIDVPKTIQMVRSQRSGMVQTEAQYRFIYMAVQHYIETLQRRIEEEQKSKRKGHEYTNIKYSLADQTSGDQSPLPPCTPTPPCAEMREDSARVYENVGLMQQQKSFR
Summary of the method: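 H1975 cells were stimulated with EGF and ERK1/2 and paxillin phosphorylation was assessed by immunoblot. Band intensities were quantified, and pERK1/2/total ERK1/2 or pPaxillin(Y118)/total paxillin ratios were normalized to the reference. Blots are representative of at least two independent experiments, with quantified values given as mean ± SD.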

[4] = molecular target: T1, Tyrosine-protein phosphatase non-receptor type 11 (Homo sapiens); experiment: Inhibition of SHP2 in human NCI-H1975 cells assessed as increase in EGF-induced paxillin phosphorylation at Y118 at 40 uM after 60 mins relative to control
[5] = molecular target: T1, Tyrosine-protein phosphatase non-receptor type 11 (Homo sapiens); experiment: Inhibition of phosphatase activity of SHP2 (unknown origin) using pNPP as a substrate at 50 uM after 10 mins by spectrophotometer analysis
[6] = molecular target: T2, Low molecular weight phosphotyrosine protein phosphatase (Homo sapiens, UniProt P24666); experiment: Inhibition of phosphatase activity of human LMWPTP using pNPP as a substrate after 10 mins by spectrophotometer analysis
T2 sequence (P24666 whole entry): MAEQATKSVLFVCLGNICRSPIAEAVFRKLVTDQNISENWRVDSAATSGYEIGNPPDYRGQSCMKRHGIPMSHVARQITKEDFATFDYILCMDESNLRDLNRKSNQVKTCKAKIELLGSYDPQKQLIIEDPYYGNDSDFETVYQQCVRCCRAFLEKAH

[7] = molecular target: T3, Serine/threonine-protein phosphatase 5 (Homo sapiens, UniProt P53041); experiment: Inhibition of phosphatase activity of human PP5 using pNPP as a substrate after 10 mins by spectrophotometer analysis
T3 sequence (P53041 whole entry): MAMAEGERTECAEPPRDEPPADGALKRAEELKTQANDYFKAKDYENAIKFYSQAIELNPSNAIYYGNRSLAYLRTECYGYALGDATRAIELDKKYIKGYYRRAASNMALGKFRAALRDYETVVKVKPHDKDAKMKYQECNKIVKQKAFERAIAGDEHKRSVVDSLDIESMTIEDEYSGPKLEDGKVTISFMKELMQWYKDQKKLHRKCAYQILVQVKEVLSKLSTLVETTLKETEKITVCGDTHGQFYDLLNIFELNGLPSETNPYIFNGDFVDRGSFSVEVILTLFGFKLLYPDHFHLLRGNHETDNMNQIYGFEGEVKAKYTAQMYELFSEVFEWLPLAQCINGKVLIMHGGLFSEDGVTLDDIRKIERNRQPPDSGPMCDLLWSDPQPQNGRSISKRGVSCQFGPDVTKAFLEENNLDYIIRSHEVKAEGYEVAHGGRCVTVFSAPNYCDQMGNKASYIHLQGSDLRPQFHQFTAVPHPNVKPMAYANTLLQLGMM

[8] = molecular target: Receptor-type tyrosine-protein phosphatase F (Homo sapiens, UniProt P10586); experiment: Inhibition of phosphatase activity of human LAR using pNPP as a substrate after 10 mins by spectrophotometer analysis
[9] = molecular target: T4, Tyrosine-protein phosphatase non-receptor type 9 (Homo sapiens, UniProt P43378); experiment: Inhibition of phosphatase activity of human Meg2 using pNPP as a substrate after 10 mins by spectrophotometer analysis
T4 sequence (P43378 whole entry): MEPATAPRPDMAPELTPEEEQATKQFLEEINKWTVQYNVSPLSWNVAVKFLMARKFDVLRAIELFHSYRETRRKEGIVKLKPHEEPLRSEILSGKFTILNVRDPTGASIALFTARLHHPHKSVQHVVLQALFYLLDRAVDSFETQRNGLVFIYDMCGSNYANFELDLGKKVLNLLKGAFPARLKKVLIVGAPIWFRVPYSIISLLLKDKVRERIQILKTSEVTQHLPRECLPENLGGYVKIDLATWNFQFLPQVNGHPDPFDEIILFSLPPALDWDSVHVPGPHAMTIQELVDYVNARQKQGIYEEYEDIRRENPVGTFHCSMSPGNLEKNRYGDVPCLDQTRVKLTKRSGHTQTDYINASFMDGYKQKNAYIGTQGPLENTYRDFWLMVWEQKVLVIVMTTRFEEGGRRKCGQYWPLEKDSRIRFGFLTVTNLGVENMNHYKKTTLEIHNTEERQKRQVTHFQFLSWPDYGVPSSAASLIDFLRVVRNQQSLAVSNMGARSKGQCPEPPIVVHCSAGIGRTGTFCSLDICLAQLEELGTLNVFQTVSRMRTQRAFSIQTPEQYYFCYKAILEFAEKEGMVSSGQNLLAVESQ

[10] = molecular target: Dual specificity protein phosphatase 3 (Homo sapiens, UniProt P51452); experiment: Inhibition of phosphatase activity of human VHR using pNPP as a substrate after 10 mins by spectrophotometer analysis
MDA-MB-231 [11] = experiment: Cytotoxicity against human MDA-MB-231 cells by MTT assay; type: functional, cell-based
[12] = molecular target: T5, Dual specificity protein phosphatase CDC14A (Homo sapiens, UniProt Q9UNH5); experiment: Inhibition of phosphatase activity of human CDC14A using pNPP as a substrate after 10 mins by spectrophotometer analysis
T5 sequence (Q9UNH5 whole entry): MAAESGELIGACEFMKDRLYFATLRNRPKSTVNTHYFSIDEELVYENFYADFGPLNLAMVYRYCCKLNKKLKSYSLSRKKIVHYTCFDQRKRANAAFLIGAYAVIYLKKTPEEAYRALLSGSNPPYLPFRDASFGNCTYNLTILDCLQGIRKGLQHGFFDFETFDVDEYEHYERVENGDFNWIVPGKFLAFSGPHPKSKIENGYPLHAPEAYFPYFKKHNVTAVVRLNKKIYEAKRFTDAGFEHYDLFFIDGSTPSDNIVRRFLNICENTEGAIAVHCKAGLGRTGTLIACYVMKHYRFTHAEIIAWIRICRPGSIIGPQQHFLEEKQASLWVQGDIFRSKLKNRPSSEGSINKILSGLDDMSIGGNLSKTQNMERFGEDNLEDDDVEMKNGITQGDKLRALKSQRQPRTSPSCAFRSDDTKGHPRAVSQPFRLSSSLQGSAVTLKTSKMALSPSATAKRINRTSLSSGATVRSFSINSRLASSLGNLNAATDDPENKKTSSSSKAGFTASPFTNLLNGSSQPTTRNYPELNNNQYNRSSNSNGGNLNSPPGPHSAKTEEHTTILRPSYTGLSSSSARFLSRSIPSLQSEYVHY

[13] = molecular target: Receptor-type tyrosine-protein phosphatase epsilon (Homo sapiens, UniProt P23469); experiment: Inhibition of phosphatase activity of human PTPepsilon using pNPP as a substrate after 10 mins by spectrophotometer analysis
[14] = molecular target: Receptor-type tyrosine-protein phosphatase alpha (Homo sapiens, UniProt P18433); experiment: Inhibition of phosphatase activity of human PTPalpha using pNPP as a substrate after 10 mins by spectrophotometer analysis
[15] = molecular target: Receptor-type tyrosine-protein phosphatase gamma (Homo sapiens, UniProt P23470); experiment: Inhibition of phosphatase activity of human PTPgamma using pNPP as a substrate after 10 mins by spectrophotometer analysis
[16] = molecular target: Receptor-type tyrosine-protein phosphatase mu (Homo sapiens, UniProt P28827); experiment: Inhibition of phosphatase activity of human PTPmu using pNPP as a substrate after 10 mins by spectrophotometer analysis
[17] = molecular target: T6, Tyrosine-protein phosphatase non-receptor type 7 (Homo sapiens, UniProt P35236); experiment: Inhibition of phosphatase activity of human HePTP using pNPP as a substrate after 10 mins by spectrophotometer analysis
T6 sequence (P35236 whole entry): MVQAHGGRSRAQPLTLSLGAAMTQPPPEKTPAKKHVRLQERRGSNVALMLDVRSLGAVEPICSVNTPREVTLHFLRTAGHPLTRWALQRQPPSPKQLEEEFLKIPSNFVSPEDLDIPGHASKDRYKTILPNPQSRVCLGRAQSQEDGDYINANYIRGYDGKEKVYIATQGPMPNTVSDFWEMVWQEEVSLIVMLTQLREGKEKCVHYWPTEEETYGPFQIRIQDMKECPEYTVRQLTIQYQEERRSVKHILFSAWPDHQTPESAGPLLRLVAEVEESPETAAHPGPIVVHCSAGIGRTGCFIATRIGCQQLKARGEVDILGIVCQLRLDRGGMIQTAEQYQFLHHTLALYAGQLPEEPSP

[18] = molecular target: T7, Tyrosine-protein phosphatase non-receptor type 22 (Homo sapiens, UniProt Q9Y2R2); experiment: Inhibition of phosphatase activity of human LYP using pNPP as a substrate after 10 mins by spectrophotometer analysis
T7 sequence (Q9Y2R2 whole entry): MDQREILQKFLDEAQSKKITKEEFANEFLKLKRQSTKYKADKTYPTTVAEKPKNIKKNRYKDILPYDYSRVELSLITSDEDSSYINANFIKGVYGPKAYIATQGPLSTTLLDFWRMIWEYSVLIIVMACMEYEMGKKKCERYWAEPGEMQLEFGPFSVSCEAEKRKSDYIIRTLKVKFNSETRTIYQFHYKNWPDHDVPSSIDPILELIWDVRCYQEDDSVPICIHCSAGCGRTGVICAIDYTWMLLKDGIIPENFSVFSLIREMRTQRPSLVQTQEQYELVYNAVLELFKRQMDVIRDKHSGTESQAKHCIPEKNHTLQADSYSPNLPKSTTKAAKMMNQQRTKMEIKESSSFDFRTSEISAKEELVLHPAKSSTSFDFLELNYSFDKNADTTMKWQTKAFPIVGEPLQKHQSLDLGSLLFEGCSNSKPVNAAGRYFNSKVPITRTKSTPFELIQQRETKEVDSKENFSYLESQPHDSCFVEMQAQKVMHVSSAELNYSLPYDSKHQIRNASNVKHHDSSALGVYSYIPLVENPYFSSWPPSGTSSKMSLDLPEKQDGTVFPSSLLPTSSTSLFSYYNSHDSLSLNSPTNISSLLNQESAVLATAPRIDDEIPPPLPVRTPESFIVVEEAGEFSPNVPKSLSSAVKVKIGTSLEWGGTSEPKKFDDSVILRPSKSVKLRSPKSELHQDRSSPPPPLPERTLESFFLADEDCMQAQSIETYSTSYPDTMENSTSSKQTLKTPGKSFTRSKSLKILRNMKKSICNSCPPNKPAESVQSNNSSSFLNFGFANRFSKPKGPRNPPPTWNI

[19] = molecular target: Receptor-type tyrosine-protein phosphatase beta (Homo sapiens, UniProt P23467); experiment: Inhibition of phosphatase activity of human PTPbeta using pNPP as a substrate after 10 mins by spectrophotometer analysis
NCI-H1975 [20] = experiment: Cytotoxicity against human NCI-H1975 cells by MTT assay; type: functional, cell-based

Sequence of Dual specificity protein phosphatase 3 (P51452 whole entry): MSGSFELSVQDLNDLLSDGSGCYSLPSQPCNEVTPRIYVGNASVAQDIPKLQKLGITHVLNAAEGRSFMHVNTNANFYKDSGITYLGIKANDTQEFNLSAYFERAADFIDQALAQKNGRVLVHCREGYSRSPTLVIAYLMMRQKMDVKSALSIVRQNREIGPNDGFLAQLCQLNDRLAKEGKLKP
Sequence of Receptor-type tyrosine-protein phosphatase gamma (P23470 whole entry): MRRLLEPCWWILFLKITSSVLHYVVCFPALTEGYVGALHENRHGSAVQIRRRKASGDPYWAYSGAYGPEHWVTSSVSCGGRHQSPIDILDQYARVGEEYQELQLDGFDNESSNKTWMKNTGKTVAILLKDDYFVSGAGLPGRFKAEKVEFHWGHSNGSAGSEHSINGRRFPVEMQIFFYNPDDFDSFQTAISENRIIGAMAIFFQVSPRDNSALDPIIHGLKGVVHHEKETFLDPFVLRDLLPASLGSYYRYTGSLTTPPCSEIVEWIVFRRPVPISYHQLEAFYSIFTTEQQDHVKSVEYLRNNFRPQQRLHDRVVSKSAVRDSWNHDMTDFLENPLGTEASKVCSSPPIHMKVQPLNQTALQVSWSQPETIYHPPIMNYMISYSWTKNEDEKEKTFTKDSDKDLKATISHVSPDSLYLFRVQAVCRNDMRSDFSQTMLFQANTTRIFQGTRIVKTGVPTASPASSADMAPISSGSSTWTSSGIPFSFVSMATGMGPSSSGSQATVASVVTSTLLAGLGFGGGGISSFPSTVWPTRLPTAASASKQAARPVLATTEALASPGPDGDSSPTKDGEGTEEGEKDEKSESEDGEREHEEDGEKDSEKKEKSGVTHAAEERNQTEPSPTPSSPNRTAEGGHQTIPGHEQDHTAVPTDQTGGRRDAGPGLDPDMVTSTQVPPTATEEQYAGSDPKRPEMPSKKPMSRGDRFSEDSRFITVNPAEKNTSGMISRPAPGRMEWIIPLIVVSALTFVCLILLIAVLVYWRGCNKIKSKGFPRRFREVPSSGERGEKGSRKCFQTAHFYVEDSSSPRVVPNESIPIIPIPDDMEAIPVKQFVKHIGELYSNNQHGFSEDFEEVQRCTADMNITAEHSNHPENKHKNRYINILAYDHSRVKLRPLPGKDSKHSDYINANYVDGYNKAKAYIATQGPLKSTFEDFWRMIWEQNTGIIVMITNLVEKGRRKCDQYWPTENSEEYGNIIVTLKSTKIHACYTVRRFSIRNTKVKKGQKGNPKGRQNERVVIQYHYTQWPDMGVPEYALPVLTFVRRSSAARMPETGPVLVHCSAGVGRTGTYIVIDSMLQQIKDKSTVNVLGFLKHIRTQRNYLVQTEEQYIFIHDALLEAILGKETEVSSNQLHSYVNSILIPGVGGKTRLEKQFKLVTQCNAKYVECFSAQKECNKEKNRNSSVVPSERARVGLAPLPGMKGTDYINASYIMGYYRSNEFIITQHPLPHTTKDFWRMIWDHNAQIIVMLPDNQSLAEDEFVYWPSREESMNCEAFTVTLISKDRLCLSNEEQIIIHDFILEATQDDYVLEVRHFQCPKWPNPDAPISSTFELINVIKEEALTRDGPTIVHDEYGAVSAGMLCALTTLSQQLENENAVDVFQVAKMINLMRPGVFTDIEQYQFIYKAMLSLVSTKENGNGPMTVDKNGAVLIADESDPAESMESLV
Sequence of Receptor-type tyrosine-protein phosphatase F (P10586 whole entry): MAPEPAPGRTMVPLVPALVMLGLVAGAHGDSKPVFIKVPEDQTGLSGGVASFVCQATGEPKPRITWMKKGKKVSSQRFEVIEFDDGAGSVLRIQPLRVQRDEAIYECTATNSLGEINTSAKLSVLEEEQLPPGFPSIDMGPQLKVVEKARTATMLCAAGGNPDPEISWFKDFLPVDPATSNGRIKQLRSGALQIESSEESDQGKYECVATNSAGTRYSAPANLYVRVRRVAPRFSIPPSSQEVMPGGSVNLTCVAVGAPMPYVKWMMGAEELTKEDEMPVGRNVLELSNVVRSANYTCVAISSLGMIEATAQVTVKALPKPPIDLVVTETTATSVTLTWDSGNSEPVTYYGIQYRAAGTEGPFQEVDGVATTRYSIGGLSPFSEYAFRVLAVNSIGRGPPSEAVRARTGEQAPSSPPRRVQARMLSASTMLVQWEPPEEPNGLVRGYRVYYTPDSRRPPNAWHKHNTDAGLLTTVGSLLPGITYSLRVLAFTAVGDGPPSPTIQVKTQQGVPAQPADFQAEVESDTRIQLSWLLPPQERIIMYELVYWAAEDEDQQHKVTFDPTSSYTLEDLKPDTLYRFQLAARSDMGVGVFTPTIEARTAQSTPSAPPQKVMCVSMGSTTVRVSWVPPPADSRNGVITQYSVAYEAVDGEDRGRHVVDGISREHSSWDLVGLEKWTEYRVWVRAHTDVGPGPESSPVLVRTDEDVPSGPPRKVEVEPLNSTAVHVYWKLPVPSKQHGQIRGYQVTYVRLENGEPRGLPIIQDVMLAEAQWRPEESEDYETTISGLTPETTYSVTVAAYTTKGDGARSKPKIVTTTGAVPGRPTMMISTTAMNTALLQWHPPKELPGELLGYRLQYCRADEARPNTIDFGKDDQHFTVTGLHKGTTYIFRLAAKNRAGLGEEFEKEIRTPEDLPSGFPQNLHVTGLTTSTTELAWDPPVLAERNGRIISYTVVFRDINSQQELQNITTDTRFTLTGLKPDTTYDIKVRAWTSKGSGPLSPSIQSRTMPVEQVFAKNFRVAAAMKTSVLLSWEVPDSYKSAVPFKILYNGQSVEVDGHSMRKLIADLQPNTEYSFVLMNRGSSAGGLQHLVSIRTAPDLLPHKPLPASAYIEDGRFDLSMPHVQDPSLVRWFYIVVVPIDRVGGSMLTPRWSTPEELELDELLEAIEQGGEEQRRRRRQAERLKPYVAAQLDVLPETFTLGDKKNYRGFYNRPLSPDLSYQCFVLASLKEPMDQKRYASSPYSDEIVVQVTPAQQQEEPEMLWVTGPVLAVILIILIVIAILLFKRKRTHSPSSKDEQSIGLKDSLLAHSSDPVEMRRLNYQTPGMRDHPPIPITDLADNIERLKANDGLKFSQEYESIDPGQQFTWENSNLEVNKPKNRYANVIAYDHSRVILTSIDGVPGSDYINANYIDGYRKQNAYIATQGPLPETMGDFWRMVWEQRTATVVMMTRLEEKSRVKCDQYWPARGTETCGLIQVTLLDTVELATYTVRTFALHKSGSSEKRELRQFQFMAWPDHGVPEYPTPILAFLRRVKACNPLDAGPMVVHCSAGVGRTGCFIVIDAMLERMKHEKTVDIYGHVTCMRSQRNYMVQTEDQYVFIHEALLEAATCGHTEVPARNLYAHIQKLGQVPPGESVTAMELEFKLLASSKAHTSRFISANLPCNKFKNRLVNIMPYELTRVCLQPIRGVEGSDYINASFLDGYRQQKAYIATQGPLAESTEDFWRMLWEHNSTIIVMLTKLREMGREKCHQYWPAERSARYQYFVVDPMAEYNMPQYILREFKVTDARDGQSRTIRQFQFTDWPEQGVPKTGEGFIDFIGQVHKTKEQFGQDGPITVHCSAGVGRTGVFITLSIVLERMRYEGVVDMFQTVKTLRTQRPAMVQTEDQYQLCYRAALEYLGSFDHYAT
Sequence of Receptor-type tyrosine-protein phosphatase mu (P28827 whole entry): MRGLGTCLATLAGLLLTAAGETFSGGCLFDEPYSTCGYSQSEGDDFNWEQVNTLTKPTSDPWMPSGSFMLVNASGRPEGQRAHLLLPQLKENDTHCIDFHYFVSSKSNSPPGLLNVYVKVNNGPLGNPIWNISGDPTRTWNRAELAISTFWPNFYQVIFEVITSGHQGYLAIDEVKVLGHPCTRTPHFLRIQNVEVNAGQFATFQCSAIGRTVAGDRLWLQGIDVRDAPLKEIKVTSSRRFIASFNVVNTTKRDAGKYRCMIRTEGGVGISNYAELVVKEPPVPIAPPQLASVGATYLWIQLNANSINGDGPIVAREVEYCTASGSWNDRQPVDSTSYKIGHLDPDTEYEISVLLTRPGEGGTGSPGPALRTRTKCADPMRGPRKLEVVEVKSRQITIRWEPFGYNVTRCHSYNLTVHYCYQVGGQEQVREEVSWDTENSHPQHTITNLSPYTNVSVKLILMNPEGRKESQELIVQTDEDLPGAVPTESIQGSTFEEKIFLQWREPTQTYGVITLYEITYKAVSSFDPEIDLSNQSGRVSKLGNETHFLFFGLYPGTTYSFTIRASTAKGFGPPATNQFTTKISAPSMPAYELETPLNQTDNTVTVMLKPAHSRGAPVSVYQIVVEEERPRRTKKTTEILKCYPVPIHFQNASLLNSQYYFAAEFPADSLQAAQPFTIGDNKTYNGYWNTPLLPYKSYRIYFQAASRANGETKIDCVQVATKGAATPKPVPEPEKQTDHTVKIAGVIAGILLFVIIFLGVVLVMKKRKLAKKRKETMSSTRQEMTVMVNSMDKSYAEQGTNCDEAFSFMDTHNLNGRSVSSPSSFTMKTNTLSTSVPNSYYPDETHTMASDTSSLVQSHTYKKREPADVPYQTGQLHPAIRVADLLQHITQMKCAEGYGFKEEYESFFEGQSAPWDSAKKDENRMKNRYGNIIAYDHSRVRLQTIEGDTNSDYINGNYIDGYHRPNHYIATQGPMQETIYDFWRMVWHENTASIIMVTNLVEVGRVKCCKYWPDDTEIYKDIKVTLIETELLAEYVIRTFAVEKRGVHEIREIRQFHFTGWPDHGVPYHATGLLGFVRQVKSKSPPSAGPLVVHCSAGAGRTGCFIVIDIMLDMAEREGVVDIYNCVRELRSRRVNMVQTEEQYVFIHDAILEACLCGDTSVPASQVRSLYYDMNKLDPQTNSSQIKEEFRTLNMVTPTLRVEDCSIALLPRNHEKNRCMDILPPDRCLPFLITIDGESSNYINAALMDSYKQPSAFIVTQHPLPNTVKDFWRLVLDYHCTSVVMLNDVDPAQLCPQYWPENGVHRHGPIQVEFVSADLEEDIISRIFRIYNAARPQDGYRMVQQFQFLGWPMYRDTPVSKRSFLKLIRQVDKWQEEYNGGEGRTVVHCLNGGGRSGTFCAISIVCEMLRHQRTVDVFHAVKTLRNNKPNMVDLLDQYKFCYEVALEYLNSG

fold change (FC) [3]: 1
fold change (FC) [4]: 1.1
SMILES: O=C(Nc1ccccc1)C(=O)Nc1ccc(NC(=O)C(c2ccccc2)S(=O)(=O)O)cc1 (configuration not stated)
Activity (NCI-H1975 [1]): inactive
Activity (MDA-MB-231 [2]): inactive

inhibition [5]: inactive
SMILES: O=C(O)C(=O)Nc1cccc(NC(=O)C(c2ccccc2)S(=O)(=O)O)c1 (configuration not stated)

IC50 [6]: > 50 µM
IC50 [7]: > 50 µM
IC50 [8]: > 50 µM
IC50 [9]: > 50 µM
IC50 [10]: > 50 µM
IC50 [12]: > 50 µM
IC50 [13]: > 50 µM
IC50 [14]: > 50 µM
IC50 [15]: > 50 µM
IC50 [16]: > 50 µM
IC50 [17]: > 50 µM
IC50 [18]: > 50 µM
IC50 [19]: > 50 µM
SMILES: O=C(Nc1ccc(NC(=O)C(c2ccccc2)S(=O)(=O)O)cc1)C(=O)Nc1ccc(-c2ccccc2)cc1 (configuration not stated)
Activity (MDA-MB-231 [11]): Dose-dependent effect
Activity (NCI-H1975 [20]): Dose-dependent effect

SMILES: CC(C)c1ccc(NC(=O)C(=O)Nc2ccc(NC(=O)C(c3ccccc3)S(=O)(=O)O)cc2)cc1 (configuration not stated)
Activity (MDA-MB-231 [11]): Dose-dependent effect
Activity (NCI-H1975 [20]): Dose-dependent effect
